The source of these data is ChEMBL document CHEMBL1926627, “Synthesis and evaluation of novel modified γ-lactam prostanoids as EP4 subtype-selective agonists” (Bioorg Med Chem, 2012).

The structures appear in SMILES notation.

As usually defined, the Ki is a measure of affinity in units of concentration, obtained from inhibition or displacement. A higher Ki goes with a looser hold on the target. As usually defined, the EC50 is the midpoint of the concentration-response curve.

Test [1] has as its target Prostaglandin E2 receptor EP2 subtype (Mus musculus, UniProt Q62053). The experiment in a line: Displacement of [3H]-PGE2 from mouse EP2 receptor expressed in CHO cells after 60 mins by liquid scintillation counter. The format is cell-based. The essentials:
(§1)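 Membranes from CHO cells stably expressing mouse EP1–4, incubated with 2.5 nM [³H]PGE₂ and test compound at various concentrations in 10 mM KH₂PO₄–KOH, 1 mM EDTA, 10 mM MgCl₂, 0.1 mM NaCl, pH 6.0. Incubated 25 °C, 60 min (EP1: 20 min). Filtration on GF/B, ice-cold buffer wash, scintillation counting. Nonspecific binding with excess unlabeled PGE₂. IC50 from regression curve; Ki = IC50/(1+[L]/Kd).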
In general terms: Displacement assays read how much labelled ligand stays bound in the presence of the test substance.

Test [2] deals with Prostaglandin E2 receptor EP4 subtype (Rattus norvegicus, UniProt P43114). The experiment in a line: Agonist activity at rat EP4 receptor expressed in CHO cells assessed as cAMP production after 10 mins by radioimmunoassay. The format is functional, cell-based. The essentials: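 CHO cells expressing rat EP4 seeded at 1×10^5 cells/well and grown 2 days. Washed with MEM, then 10 min at 37 °C in MEM with 2 µM diclofenac. Preincubated 10 min at 37 °C in assay medium with 1% BSA. Test compound added, 10 min at 37 °C. Stopped with ice-cold 10% trichloroacetic acid. cAMP measured by radioimmunoassay.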

In test [3] the target is T1, Prostaglandin E2 receptor EP3 subtype (Mus musculus, UniProt P30557).
T1 sequence (P30557 whole entry): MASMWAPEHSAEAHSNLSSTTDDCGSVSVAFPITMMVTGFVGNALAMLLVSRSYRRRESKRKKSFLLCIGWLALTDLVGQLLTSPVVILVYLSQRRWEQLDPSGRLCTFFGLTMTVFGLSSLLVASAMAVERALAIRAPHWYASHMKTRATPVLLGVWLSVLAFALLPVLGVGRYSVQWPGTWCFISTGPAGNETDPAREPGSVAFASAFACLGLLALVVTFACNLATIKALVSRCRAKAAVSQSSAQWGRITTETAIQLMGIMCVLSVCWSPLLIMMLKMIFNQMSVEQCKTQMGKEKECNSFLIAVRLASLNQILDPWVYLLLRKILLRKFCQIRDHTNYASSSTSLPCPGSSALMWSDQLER
The experiment in a line: Displacement of [3H]-PGE2 from mouse EP3 receptor expressed in CHO cells after 60 mins by liquid scintillation counter. The format is cell-based. In a few lines:
as §1

Test [4] addresses T2, Prostaglandin E2 receptor EP1 subtype (Mus musculus, UniProt P35375).
T2 sequence (P35375 whole entry): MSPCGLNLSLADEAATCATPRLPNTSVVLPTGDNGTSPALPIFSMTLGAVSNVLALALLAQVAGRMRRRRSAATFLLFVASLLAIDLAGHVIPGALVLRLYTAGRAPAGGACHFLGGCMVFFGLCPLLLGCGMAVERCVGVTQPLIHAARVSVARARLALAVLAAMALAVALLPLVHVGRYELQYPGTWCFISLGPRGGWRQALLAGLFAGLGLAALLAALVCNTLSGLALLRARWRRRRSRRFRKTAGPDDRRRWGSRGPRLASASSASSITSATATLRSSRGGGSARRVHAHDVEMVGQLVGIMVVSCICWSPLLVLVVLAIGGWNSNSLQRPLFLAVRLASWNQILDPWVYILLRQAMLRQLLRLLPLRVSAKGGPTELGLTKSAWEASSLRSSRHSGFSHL
Briefly: Displacement of [3H]-PGE2 from mouse EP1 receptor expressed in CHO cells after 20 mins by liquid scintillation counter. It is filed as cell-based. The essentials:
as §1

Test [5] deals with Prostaglandin E2 receptor EP4 subtype (Mus musculus, UniProt P32240). Briefly: Displacement of [3H]-PGE2 from mouse EP4 receptor expressed in CHO cells after 60 mins by liquid scintillation counter. It is filed as cell-based. In a few lines: as §1
Prostaglandin E2 receptor EP4 subtype (Mus musculus, UniProt P32240), sequence (P32240 whole entry): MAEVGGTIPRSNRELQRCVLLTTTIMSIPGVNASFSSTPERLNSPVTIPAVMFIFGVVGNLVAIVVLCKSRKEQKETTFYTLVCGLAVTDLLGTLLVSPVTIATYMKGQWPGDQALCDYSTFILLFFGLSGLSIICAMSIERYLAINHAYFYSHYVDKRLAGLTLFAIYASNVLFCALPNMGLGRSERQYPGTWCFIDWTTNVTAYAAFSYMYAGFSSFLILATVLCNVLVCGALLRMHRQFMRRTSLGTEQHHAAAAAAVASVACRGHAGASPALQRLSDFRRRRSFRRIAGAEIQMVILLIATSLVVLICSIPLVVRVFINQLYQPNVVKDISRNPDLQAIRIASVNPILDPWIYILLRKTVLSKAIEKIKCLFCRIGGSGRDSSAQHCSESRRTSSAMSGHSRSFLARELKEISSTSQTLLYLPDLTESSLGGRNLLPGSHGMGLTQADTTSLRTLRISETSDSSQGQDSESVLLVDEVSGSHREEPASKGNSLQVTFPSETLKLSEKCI

Prostaglandin E2 receptor EP4 subtype (Rattus norvegicus, UniProt P43114), sequence (P43114 whole entry): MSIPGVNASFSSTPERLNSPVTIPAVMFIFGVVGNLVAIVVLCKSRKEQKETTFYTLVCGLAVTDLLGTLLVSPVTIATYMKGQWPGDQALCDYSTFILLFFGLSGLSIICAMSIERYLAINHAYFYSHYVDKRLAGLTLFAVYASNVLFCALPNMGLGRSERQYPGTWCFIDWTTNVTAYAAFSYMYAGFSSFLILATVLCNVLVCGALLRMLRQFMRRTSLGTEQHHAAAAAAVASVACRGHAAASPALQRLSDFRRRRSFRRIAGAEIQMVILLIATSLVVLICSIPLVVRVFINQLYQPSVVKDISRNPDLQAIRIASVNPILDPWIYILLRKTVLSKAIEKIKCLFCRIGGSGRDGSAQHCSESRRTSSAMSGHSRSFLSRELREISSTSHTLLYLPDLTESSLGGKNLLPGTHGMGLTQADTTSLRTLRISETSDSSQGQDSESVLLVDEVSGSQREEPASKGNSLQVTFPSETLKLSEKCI
Prostaglandin E2 receptor EP2 subtype, sequence (Q62053 whole entry): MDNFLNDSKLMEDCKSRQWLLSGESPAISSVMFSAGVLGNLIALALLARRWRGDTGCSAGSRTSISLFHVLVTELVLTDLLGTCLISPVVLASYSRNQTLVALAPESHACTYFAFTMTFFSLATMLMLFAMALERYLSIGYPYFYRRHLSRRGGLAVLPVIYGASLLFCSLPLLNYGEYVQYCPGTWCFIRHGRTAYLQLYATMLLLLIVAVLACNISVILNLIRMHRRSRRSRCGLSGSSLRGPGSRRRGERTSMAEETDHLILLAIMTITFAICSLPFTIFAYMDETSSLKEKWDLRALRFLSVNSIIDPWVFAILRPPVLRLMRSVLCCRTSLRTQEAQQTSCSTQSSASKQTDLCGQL

Turning to `O=C(O)CCCSCCN1C(=O)OC[C@@H]1/C=C/[C@@H](O)Cc1cccc(-c2ccccc2)c1`, the Ki in test [1] is over 10000 nM; in test [3], over 10000 nM; in test [4], over 10000 nM; in test [5], 28 nM. Besides, the EC50 in test [2] amounted to 450 nM.
As to `O=C(O)CCCSCCN1C(=O)OC[C@@H]1/C=C/[C@@H](O)Cc1cccc(OC(F)(F)F)c1`, the Ki is over 10000 nM in test [1], 1700 nM in test [3], over 10000 nM in test [4] and 29 nM in test [5]. The half-maximal effective concentration (EC50) in test [2] amounted to 160 nM.
For the compound `COCc1cccc(C[C@H](O)/C=C/[C@H]2COC(=O)N2CCSCCCC(=O)O)c1`, the Ki is over 10000 nM in test [1], over 10000 nM in test [3], over 10000 nM in test [4] and 7.2 nM in test [5]. Also, in test [2], the EC50 was 24 nM.
Turning to `COCc1cccc(C[C@H](O)/C=C/[C@H]2[C@H](O)CC(=O)[C@@H]2CCSCCCC(=O)O)c1`, in test [2], the EC50 was found to be 1.4 nM. The same compound came in with a Ki in test [4] of over 10000 nM.
`CCc1cccc(C[C@H](O)/C=C/[C@H]2COC(=O)N2CCSCCCC(=O)O)c1`: the Ki in test [1] was over 10000 nM; in test [3], 2700 nM; in test [4] it was 2400 nM; in test [5] it was 7.9 nM. Also, the EC50 in test [2] is 18 nM.
On the same counts, the results for `CCCc1cccc(C[C@H](O)/C=C/[C@H]2CCC(=S)N2CCCCCCC(=O)O)c1` are 6800 nM, 2000 nM, over 10000 nM, 0.4 nM and 27 nM.
In the case of `O=C(O)CCCCCCN1C(=S)CC[C@@H]1/C=C/[C@@H](O)Cc1cccc(F)c1`, the Ki in test [1] was over 10000 nM; in test [3] it was 1700 nM; in test [4], over 10000 nM; in test [5], 0.69 nM. In test [2], the EC50 was determined as 26 nM.
In the case of `O=C(O)CCCSCCN1C(=O)SC[C@@H]1/C=C/[C@@H](O)Cc1cccc(F)c1`, the inhibition constant (Ki) in test [1] was over 10000 nM; in test [3], 1800 nM; in test [4], over 10000 nM; in test [5], 1.5 nM. Moreover, in test [2], the EC50 turned out to be 5.7 nM.
As to `O=C(O)CCCSCCN1C(=O)OC[C@@H]1/C=C/[C@@H](O)Cc1cccc(F)c1`, the Ki in test [1] is over 10000 nM; in test [3], 4000 nM; in test [4] it was 1200 nM; in test [5], 20 nM. The EC50 in test [2] amounted to 35 nM.
The corresponding values for `CCCc1cccc(C[C@H](O)/C=C/[C@H]2COC(=O)N2CCSCCCC(=O)O)c1` are over 10000 nM, 1900 nM, over 10000 nM, 2.4 nM and 93 nM.
Consider `COCc1cccc(C[C@H](O)/C=C/[C@H]2CCC(=O)N2CCSCCCC(=O)O)c1`, for which the Ki was 8500 nM in test [1], over 10000 nM in test [3], over 10000 nM in test [4] and 8 nM in test [5]. Besides, the EC50 in test [2] is 1.3 nM.
`O=C(O)CCCSCCN1C(=O)OC[C@@H]1/C=C/[C@@H](O)Cc1ccccc1`: the inhibition constant Ki in test [1] was over 10000 nM; in test [3], 6400 nM; in test [4] it was over 10000 nM; in test [5] it was 4.2 nM. Further, the 50% effective concentration (EC50) in test [2] stood at 36 nM.
As to `CCc1cccc(C[C@H](O)/C=C/[C@H]2CCC(=S)N2CCCCCCC(=O)O)c1`, the Ki was 1100 nM in test [1], 2300 nM in test [3], over 10000 nM in test [4] and 0.83 nM in test [5]. Moreover, in test [2], the EC50 turned out to be 9.4 nM.
The corresponding values for `O=C(O)CCCCCCN1C(=S)CC[C@@H]1/C=C/[C@@H](O)Cc1ccccc1` are over 10000 nM, 2300 nM, over 10000 nM, 1.5 nM and 29 nM.
The corresponding values for `COCc1cccc(C[C@H](O)/C=C/[C@H]2CCC(=O)[C@@H]2CCSCCCC(=O)O)c1` are 470 nM, 190 nM, over 10000 nM, 2.4 nM and 1.1 nM.
